“Also recorded” adds a separate entry of the source.
Key:
[1] = Plasma stability, dog plasma; format: in vitro ADME; details: 0.5 mM, 37°C, HPLC; for average remaining percentage of intact MT218: n = 2
How it was run: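 Test compound at 0.5 mM was incubated in human, rat or dog plasma at 37°C for up to 48 h, with PBS as control. Samples were mixed with methanol, centrifuged, and the intact compound was quantified by analytical reversed-phase (C18) HPLC.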

[2] = Metabolic stability in cynomolgus monkey hepatocytes; format: in vitro ADME; details: 2 hours of incubation, LC-MS/MS
[3] = test system: PC3 human prostate cancer xenografts; assay: Contrast-enhanced MRI of PC3 prostate tumor xenografts in rats; format: in vivo, rat; details: PC3 tumors in rats, 3 T, n = 6
How it was run: (§1)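 Male rats carried subcutaneous flank xenografts of 4 × 10⁶ PC3 or 8 × 10⁶ LNCaP cells in Matrigel-PBS (1:1) and were imaged once tumours exceeded 100 mm³. Scans used 1 mm slices, 2 averages and a 128 × 128 matrix. The same tumour-bearing rats were reused across agents and doses, with a clinical Gd agent at 0.1 mmol Gd/kg as comparator.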

[4] = test system: LNCaP human prostate tumors; assay: Contrast-enhanced MRI of LNCaP prostate tumor xenografts in rats; format: in vivo, rat; details: 3 T, n = 3
How it was run: as §1

CNR2 = CNR2 (Homo sapiens, UniProt P34972); assay: SAFETYscan E/IC50 assay, CNR2; format: biochemical; details: concentration range 0.005 to 100 μM
CNR2, sequence (P34972 whole entry, the tested form may be a part): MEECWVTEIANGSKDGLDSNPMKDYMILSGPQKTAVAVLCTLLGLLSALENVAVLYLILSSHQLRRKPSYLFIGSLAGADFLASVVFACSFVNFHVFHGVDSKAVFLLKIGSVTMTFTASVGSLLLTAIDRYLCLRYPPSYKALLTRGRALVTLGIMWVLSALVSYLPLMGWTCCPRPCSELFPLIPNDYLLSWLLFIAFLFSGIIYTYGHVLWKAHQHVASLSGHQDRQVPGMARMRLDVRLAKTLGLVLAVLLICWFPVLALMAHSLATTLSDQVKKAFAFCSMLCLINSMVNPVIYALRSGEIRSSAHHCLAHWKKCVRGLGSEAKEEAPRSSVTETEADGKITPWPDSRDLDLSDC
How it was run: (§2)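 Contract-laboratory in vitro panel of 78 targets, run in agonist and/or antagonist modes under provider SOPs over 0.005 to 100 μM. Panel formats included enzyme fragment complementation, FLIPR-based cellular assays, kinase binding and enzymatic assays.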

OPRD1 = OPRD1 (Homo sapiens, UniProt P41143); assay: SAFETYscan E/IC50 assay, OPRD1; format: biochemical; details: concentration range 0.005 to 100 μM
OPRD1, sequence (P41143 whole entry): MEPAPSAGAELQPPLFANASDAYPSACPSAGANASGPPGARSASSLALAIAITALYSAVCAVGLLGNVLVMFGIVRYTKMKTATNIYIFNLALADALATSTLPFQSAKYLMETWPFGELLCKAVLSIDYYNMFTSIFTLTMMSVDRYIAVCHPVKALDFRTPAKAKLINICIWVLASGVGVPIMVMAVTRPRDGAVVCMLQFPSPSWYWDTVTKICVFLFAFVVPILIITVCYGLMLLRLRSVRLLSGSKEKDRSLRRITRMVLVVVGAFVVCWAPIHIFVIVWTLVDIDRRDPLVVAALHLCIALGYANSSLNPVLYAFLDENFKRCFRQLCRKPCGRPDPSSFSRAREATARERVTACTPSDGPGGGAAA
How it was run: as §2

GABAA = assay: SAFETYscan E/IC50 assay, GABAA; format: biochemical; details: concentration range 0.005 to 100 μM
How it was run: as §2

[5] = Pharmacokinetics in beagle dogs; format: in vivo, dog; details: for AUC: AUC 0-6h; for AUC / AUCINF / C0 / Cl / MRT / T1/2 / Vz: Gd by ICP-MS, NCA, n = 3
Excretion in SD rats = format: in vivo, rat
How it was run: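 Non-GLP study in SD rats given a single IV dose of 0.1 mmol/kg. One group (3/sex) gave urine and feces predose and at 0–4, 4–8, 8–24, 24–48, 48–72, 72–96, 96–120 and 120–144 h. A second group with conscious biliary cannulation gave bile 30 min predose and at 0–1, 1–2, 2–4, 4–6 and 6–8 h. Gd was measured by ICP-MS.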

SD rats = assay: Single and repeated dose toxicity and toxicokinetics in SD rats; format: in vivo, rat; details: for NOAEL: SD rats; for accumulation ratio AUC0–24h (D14)/AUC0–24h (D1) of Gd: 14 days
How it was run: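 GLP study in SD rats aged 6–7 weeks (M 200–246 g, F 175–224 g). […] Clinical observation, organ weights and macro/microscopic histopathology were done. Plasma exposure (AUC0–24h, C0) was taken on D1 and D14, with accumulation ratio AUC0–24h(D14)/AUC0–24h(D1) of Gd.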

CYP1A2 = CYP1A2 (Homo sapiens, UniProt P05177); details: 0.01, 0.1, 1, 10, and 100 μM, pooled human liver microsomes 0.5 mg/mL
CYP1A2, sequence (P05177 whole entry): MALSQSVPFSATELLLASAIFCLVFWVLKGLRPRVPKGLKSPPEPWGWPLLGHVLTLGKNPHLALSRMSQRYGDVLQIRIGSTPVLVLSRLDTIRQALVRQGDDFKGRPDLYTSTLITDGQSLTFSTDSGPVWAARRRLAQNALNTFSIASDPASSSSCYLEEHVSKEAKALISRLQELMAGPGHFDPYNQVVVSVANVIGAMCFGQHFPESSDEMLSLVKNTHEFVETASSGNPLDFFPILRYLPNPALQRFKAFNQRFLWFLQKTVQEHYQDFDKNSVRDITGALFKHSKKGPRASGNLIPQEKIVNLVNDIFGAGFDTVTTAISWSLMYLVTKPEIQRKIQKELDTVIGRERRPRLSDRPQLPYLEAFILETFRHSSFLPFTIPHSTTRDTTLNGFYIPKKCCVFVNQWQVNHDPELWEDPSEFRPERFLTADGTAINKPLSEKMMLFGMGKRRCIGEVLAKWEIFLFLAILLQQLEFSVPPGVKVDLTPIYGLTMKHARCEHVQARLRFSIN

CYP2B6 = details: human primary hepatocytes, 1, 10, and 100 μM
CYP2C9 = CYP2C9 (Homo sapiens, UniProt P11712); assay: CYP2C9 inhibition in human liver microsomes; details: 0.01, 0.1, 1, 10, and 100 μM, pooled human liver microsomes 0.5 mg/mL
CYP2C9, sequence (P11712 whole entry): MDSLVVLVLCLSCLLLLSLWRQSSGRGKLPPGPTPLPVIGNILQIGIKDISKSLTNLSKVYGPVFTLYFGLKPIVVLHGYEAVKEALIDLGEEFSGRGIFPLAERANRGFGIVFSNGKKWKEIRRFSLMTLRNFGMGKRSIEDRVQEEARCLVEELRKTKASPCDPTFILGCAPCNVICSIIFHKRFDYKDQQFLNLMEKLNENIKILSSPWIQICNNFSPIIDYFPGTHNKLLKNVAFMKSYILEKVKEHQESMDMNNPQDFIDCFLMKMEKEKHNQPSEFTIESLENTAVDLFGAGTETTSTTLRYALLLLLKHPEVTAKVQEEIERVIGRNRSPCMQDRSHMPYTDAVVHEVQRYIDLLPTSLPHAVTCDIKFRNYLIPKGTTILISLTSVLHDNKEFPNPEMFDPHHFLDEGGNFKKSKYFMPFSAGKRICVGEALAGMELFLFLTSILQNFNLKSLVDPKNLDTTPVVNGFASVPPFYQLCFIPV

[6] = beagle dog ♀, 0.04 mmol/kg single IV
[7] = beagle dog ♀, 0.1 mmol/kg single IV
[8] = beagle dog ♀, 0.2 mmol/kg single IV
[9] = beagle dog ♂, 0.04 mmol/kg single IV
[10] = beagle dog ♂, 0.1 mmol/kg single IV
[11] = beagle dog ♂, 0.2 mmol/kg single IV

**Q.** With ZD2-N3-Gd(HP-DO3A) [MT218] as the substance, how does the “average remaining percentage of intact MT218” value (from here on “average remaining percentage”) ([1]; 1 h) read?
**A.** 89.19%

**Q.** And the “average remaining percentage” value ([1]; 3 h)?
**A.** 71.45%

**Q.** And the “average remaining percentage” value ([1]; 6 h)?
**A.** 47.81%

**Q.** And the “average remaining percentage” value ([1]; 28 h)?
**A.** 11.23%

**Q.** What about the “average remaining percentage” value ([1]; 48 h) of the same substance?
**A.** 5.38%

**Q.** What about the “enzymatic degradation half-life (t1/2)” value [1] of the same substance?
**A.** 351 min

**Q.** What about the “remaining MT218” value [2] of the same substance?
**A.** 82.9%

**Q.** And the CNR ([3]; 0.02 mmol Gd/kg IV, 10 minutes postinjection)?
**A.** 2.67 ± 1.05

**Q.** And the CNR ([3]; 0.02 mmol Gd/kg IV, 30 minutes postinjection)?
**A.** 1.97 ± 0.67

**Q.** What about the CNR ([3]; 0.04 mmol Gd/kg IV, 10 minutes postinjection) of the same substance?
**A.** 5.94 ± 1.68

**Q.** What about the CNR ([3]; 0.04 mmol Gd/kg IV, 30 minutes postinjection) of the same substance?
**A.** 4.92 ± 0.79

**Q.** And the CNR ([4]; 0.02 mmol/kg IV)?
**A.** 0.88 ± 0.06

**Q.** What about the CNR ([4]; 0.04 mmol/kg IV) of the same substance?
**A.** 1.13 ± 0.38

**Q.** What about the inhibition rate (CNR2) of the same substance?
**A.** 12.4%

**Q.** And the inhibition rate (OPRD1)?
**A.** 11.08%

**Q.** And the inhibition rate (GABAA)?
**A.** 24.25%

**Q.** What about the AUC [5, 6] of the same substance?
**A.** 38160 ng·h/mL

**Q.** And the AUC [5, 7]?
**A.** 93960 ng·h/mL

**Q.** And the AUC [5, 8]?
**A.** 138990 ng·h/mL

**Q.** What about the AUC [5, 9] of the same substance?
**A.** 34800 ng·h/mL

**Q.** What about the AUC [5, 10] of the same substance?
**A.** 89520 ng·h/mL

**Q.** And the AUC [5, 11]?
**A.** 156540 ng·h/mL

**Q.** What about the “AUC Ratio” value ([5]; AUC(dose)/AUC(low dose), beagle dog ♀, 0.04 mmol/kg) of the same substance?
**A.** 1

**Q.** And the “AUC Ratio” value ([5]; AUC(dose)/AUC(low dose), beagle dog ♂, 0.04 mmol/kg)?
**A.** 1

**Q.** And the “AUC Ratio” value ([5]; AUC(high dose)/AUC(low dose), beagle dog ♀, 0.2 mmol/kg)?
**A.** 3.64

**Q.** And the “AUC Ratio” value ([5]; AUC(high dose)/AUC(low dose), beagle dog ♂, 0.2 mmol/kg)?
**A.** 4.50

**Q.** What about the “AUC Ratio” value ([5]; AUC(middle dose)/AUC(low dose), beagle dog ♀, 0.1 mmol/kg) of the same substance?
**A.** 2.46

**Q.** What about the “AUC Ratio” value ([5]; AUC(middle dose)/AUC(low dose), beagle dog ♂, 0.1 mmol/kg) of the same substance?
**A.** 2.57

**Q.** And the AUCINF [5, 6]?
**A.** 38470 ng·h/mL

**Q.** And the C0 [5, 6]?
**A.** 59.33 µg/mL

**Q.** And the Cl [5, 6]?
**A.** 2.734 mL/min/kg

**Q.** What about the MRT [5, 6] of the same substance?
**A.** 58.2 min

**Q.** And the T1/2 [5, 6]?
**A.** 44.4 min

**Q.** And the Vz [5, 6]?
**A.** 0.17599 L/kg

**Q.** What about the AUCINF [5, 7] of the same substance?
**A.** 94170 ng·h/mL

**Q.** And the C0 [5, 7]?
**A.** 146.59 µg/mL

**Q.** And the Cl [5, 7]?
**A.** 2.794 mL/min/kg

**Q.** What about the MRT [5, 7] of the same substance?
**A.** 57.6 min

**Q.** What about the T1/2 [5, 7] of the same substance?
**A.** 40.2 min

**Q.** And the Vz [5, 7]?
**A.** 0.16108 L/kg

**Q.** What about the AUCINF [5, 8] of the same substance?
**A.** 139150 ng·h/mL

**Q.** And the C0 [5, 8]?
**A.** 268.10 µg/mL

**Q.** And the Cl [5, 8]?
**A.** 3.7757 mL/min/kg

**Q.** What about the MRT [5, 8] of the same substance?
**A.** 47.4 min

**Q.** What about the T1/2 [5, 8] of the same substance?
**A.** 37.8 min

**Q.** And the Vz [5, 8]?
**A.** 0.20593 L/kg

**Q.** And the AUCINF [5, 9]?
**A.** 34940 ng·h/mL

**Q.** And the C0 [5, 9]?
**A.** 50.97 µg/mL

**Q.** And the Cl [5, 9]?
**A.** 3.0033 mL/min/kg

**Q.** And the MRT [5, 9]?
**A.** 60.6 min

**Q.** What about the T1/2 [5, 9] of the same substance?
**A.** 45.6 min

**Q.** What about the Vz [5, 9] of the same substance?
**A.** 0.19708 L/kg

**Q.** What about the AUCINF [5, 10] of the same substance?
**A.** 89780 ng·h/mL

**Q.** What about the C0 [5, 10] of the same substance?
**A.** 149.33 µg/mL

**Q.** What about the Cl [5, 10] of the same substance?
**A.** 2.9287 mL/min/kg

**Q.** And the MRT [5, 10]?
**A.** 57 min

**Q.** What about the T1/2 [5, 10] of the same substance?
**A.** 42 min

**Q.** What about the Vz [5, 10] of the same substance?
**A.** 0.17773 L/kg

**Q.** And the AUCINF [5, 11]?
**A.** 156900 ng·h/mL

**Q.** And the C0 [5, 11]?
**A.** 286.90 µg/mL

**Q.** What about the Cl [5, 11] of the same substance?
**A.** 3.367 mL/min/kg

**Q.** What about the MRT [5, 11] of the same substance?
**A.** 52.8 min

**Q.** What about the T1/2 [5, 11] of the same substance?
**A.** 41.4 min

**Q.** What about the Vz [5, 11] of the same substance?
**A.** 0.20164 L/kg

**Q.** And the “mean plasma elimination half-life (t1/2)” value ([5]; dogs, 0.1 mmol/kg IV)?
**A.** 41.4 min

**Q.** And the “total excretion of injected Gd in bile, feces, and urine” value (Excretion in SD rats; SD rats, 0.1 mmol/kg single IV, within 6 days, ICP-MS)?
**A.** 100.01% ± 10.85% of the injected dose

**Q.** And the “injected dose excreted in urine” value (Excretion in SD rats; rats, single dose, within the first 8 hours postinjection)?
**A.** Greater than 80%

**Q.** What about the NOAEL (SD rats; repeated daily IV dose for 14 days) of the same substance?
**A.** 0.46 mmol/kg/day

**Q.** And the NOAEL (SD rats; single IV dose)?
**A.** 1.39 mmol/kg

**Q.** And the “accumulation ratio AUC0–24h (D14)/AUC0–24h (D1) of Gd” value (shortened to “accumulation ratio AUC0–24h”) (SD rats; female rats, high dose 1.39 mmol/kg/d IV)?
**A.** 1.22

**Q.** And the “accumulation ratio AUC0–24h” value (SD rats; female rats, low dose 0.15 mmol/kg/d IV)?
**A.** 1.41

**Q.** And the “accumulation ratio AUC0–24h” value (SD rats; female rats, medium dose 0.46 mmol/kg/d IV)?
**A.** 1.61

**Q.** And the “accumulation ratio AUC0–24h” value (SD rats; male rats, high dose 1.39 mmol/kg/d IV)?
**A.** 1.31

**Q.** And the “accumulation ratio AUC0–24h” value (SD rats; male rats, low dose 0.15 mmol/kg/d IV)?
**A.** 1.52

**Q.** What about the “accumulation ratio AUC0–24h” value (SD rats; male rats, medium dose 0.46 mmol/kg/d IV) of the same substance?
**A.** 1.49

**Q.** What about the mortality or moribundity (SD rats; rats, any dose group, up to 1.39 mmol/kg/d) of the same substance?
**A.** no mortality or morbidity; also recorded: No mortality or moribundity

**Q.** What about the “clinical observations (body weight, food consumption, temperature, ophthalmoscopy, hematology, coagulation, clinical chemistry, urinalysis)” value (SD rats; rats, any dose level) of the same substance?
**A.** No MT218-related changes

**Q.** What about the pathological findings (SD rats; rats, low and medium repeated-dosing groups (0.15, 0.46 mmol/kg/d)) of the same substance?
**A.** No such abnormality

**Q.** And the pathological findings (SD rats; rats, single dose 1.39 mmol/kg)?
**A.** no MT218-related macroscopic and microscopic abnormality

**Q.** What about the “inhibition of CYP1A2 activity” value (CYP1A2) of the same substance?
**A.** did not inhibit

**Q.** And the “induction of mRNA expression of CYP2B6” value (CYP2B6)?
**A.** did not induce

**Q.** What about the “induction on enzyme activity of CYP2B6” value (CYP2B6) of the same substance?
**A.** no induction

**Q.** And the “inhibition of CYP2C9 activity” value (CYP2C9)?
**A.** did not inhibit
